From ChEMBL document CHEMBL1125797, “Synthesis, characterization and myocardial uptake of cationic bis(arene)technetium(I) complexes” (J Med Chem, 1991)

How the values were obtained:
Rattus norvegicus [1] = assay: Biodistribution of compound in rat lungs at 1440 min after intravenous administration; assay type: ADME, organism-based, Lung; conditions: in vivo, 24 h
Method in brief: (§1)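 Rats received the 99mTc complex in normal saline (~12.5 μCi/mL) by lateral tail vein injection at ~25 μCi/kg and were killed by cervical dislocation at the stated time. Tissues were washed with saline, blotted, weighed and γ-counted to give percent injected dose/g. Time-course values are averages of male and female rats.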

Rattus norvegicus [2] = assay: Biodistribution of compound in rat lungs at 180 min after intravenous administration; assay type: ADME, organism-based, Lung; conditions: in vivo, 3 h; method in brief: as §1
Rattus norvegicus [3] = assay: Biodistribution of compound in rat lungs at 360 min after intravenous administration; assay type: ADME, organism-based, Lung; conditions: in vivo, 6 h; method in brief: as §1
Rattus norvegicus [4] = assay: Biodistribution of compound in rat lungs at 45 min after intravenous administration; assay type: ADME, organism-based, Lung; conditions: in vivo, 0.75 h; method in brief: as §1
Rattus norvegicus [5] = assay: Biodistribution of compound in rat lungs at 5 min after intravenous administration; assay type: ADME, organism-based, Lung; conditions: in vivo; method in brief: as §1
Rattus norvegicus [6] = assay: Biodistribution of compound in rat lungs at 90 min after intravenous administration; assay type: ADME, organism-based, Lung; conditions: in vivo, 1.5 h; method in brief: as §1
Rattus norvegicus [7] = assay: Biodistribution of compound in rat muscle at 1440 min after intravenous administration; assay type: ADME, organism-based, Muscle tissue; conditions: in vivo, 24 h; method in brief: as §1
Rattus norvegicus [8] = assay: Biodistribution of compound in rat muscle at 180 min after intravenous administration; assay type: ADME, organism-based, Muscle tissue; conditions: in vivo, 3 h; method in brief: as §1
Rattus norvegicus [9] = assay: Biodistribution of compound in rat muscle at 360 min after intravenous administration; assay type: ADME, organism-based, Muscle tissue; conditions: in vivo, 6 h; method in brief: as §1
Rattus norvegicus [10] = assay: Biodistribution of compound in rat muscle at 45 min after intravenous administration; assay type: ADME, organism-based, Muscle tissue; conditions: in vivo, 0.75 h; method in brief: as §1
Rattus norvegicus [11] = assay: Biodistribution of compound in rat muscle at 5 min after intravenous administration; assay type: ADME, organism-based, Muscle tissue; conditions: in vivo; method in brief: as §1
Rattus norvegicus [12] = assay: Biodistribution of compound in rat muscle at 90 min after intravenous administration; assay type: ADME, organism-based, Muscle tissue; conditions: in vivo, 1.5 h; method in brief: as §1
Rattus norvegicus [13] = assay: Biodistribution of compound in rat bone at 1440 min after intravenous administration; assay type: ADME, organism-based, Bone element; conditions: in vivo, 24 h
Method in brief: (§2)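 Time course in Sprague-Dawley rats after lateral tail-vein injection of the 99mTc complex in normal saline (~12.5 μCi/mL) at ~25 μCi/kg. Tissues were sampled at the stated times, washed with saline, blotted, weighed and γ-counted to give percent injected dose per g. Values are averages of male and female rats.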

Rattus norvegicus [14] = assay: Biodistribution of compound in rat bone at 180 min after intravenous administration; assay type: ADME, organism-based, Bone element; conditions: in vivo, 3 h; method in brief: as §2
Rattus norvegicus [15] = assay: Biodistribution of compound in rat bone at 45 min after intravenous administration; assay type: ADME, organism-based, Bone element; conditions: in vivo, 0.75 h; method in brief: as §2
Rattus norvegicus [16] = assay: Biodistribution of compound in rat bone at 5 min after intravenous administration; assay type: ADME, organism-based, Bone element; conditions: in vivo; method in brief: as §2
Rattus norvegicus [17] = assay: Biodistribution of compound in rat bone at 90 min after intravenous administration; assay type: ADME, organism-based, Bone element; conditions: in vivo, 1.5 h; method in brief: as §2
Rattus norvegicus [18] = assay: Biodistribution of compound in rat bone marrow at 1440 min after intravenous administration; assay type: ADME, organism-based; conditions: in vivo, 24 h; method in brief: as §2
Rattus norvegicus [19] = assay: Biodistribution of compound in rat bone marrow at 180 min after intravenous administration; assay type: ADME, organism-based; conditions: in vivo, 3 h; method in brief: as §2
Rattus norvegicus [20] = assay: Biodistribution of compound in rat bone marrow at 360 min after intravenous administration; assay type: ADME, organism-based; conditions: in vivo, 6 h; method in brief: as §2
Rattus norvegicus [21] = assay: Biodistribution of compound in rat bone marrow at 45 min after intravenous administration; assay type: ADME, organism-based; conditions: in vivo, 0.75 h; method in brief: as §2
Rattus norvegicus [22] = assay: Biodistribution of compound in rat bone marrow at 90 min after intravenous administration; assay type: ADME, organism-based; conditions: in vivo, 1.5 h; method in brief: as §2
Rattus norvegicus [23] = assay: Biodistribution of compound in rat bone marrow at 5 min after intravenous administration; assay type: ADME, organism-based; conditions: in vivo; method in brief: as §2
Rattus norvegicus [24] = assay: Biodistribution of compound in rat brain after 5 min of administration; assay type: ADME, organism-based; conditions: in vivo
Rattus norvegicus [25] = assay: Biodistribution of compound in rat eye at 1440 min after intravenous administration; assay type: ADME, organism-based; conditions: in vivo, 24 h; method in brief: as §2
Rattus norvegicus [26] = assay: Biodistribution of compound in rat eye at 180 min after intravenous administration; assay type: ADME, organism-based; conditions: in vivo, 3 h; method in brief: as §2
Rattus norvegicus [27] = assay: Biodistribution of compound in rat eye at 360 min after intravenous administration; assay type: ADME, organism-based; conditions: in vivo, 6 h; method in brief: as §2
Rattus norvegicus [28] = assay: Biodistribution of compound in rat eye at 45 min after intravenous administration; assay type: ADME, organism-based; conditions: in vivo, 0.75 h; method in brief: as §2
Rattus norvegicus [29] = assay: Biodistribution of compound in rat eye at 5 min after intravenous administration; assay type: ADME, organism-based; conditions: in vivo; method in brief: as §2
Rattus norvegicus [30] = assay: Biodistribution of compound in rat eye at 90 min after intravenous administration; assay type: ADME, organism-based; conditions: in vivo, 1.5 h; method in brief: as §2
Rattus norvegicus [31] = assay: Biodistribution of compound in rat feces at 1440 min after intravenous administration; assay type: ADME, organism-based; conditions: in vivo, 24 h
Rattus norvegicus [32] = assay: Biodistribution of compound in rat feces at 360 min after intravenous administration; assay type: ADME, organism-based; conditions: in vivo, 6 h
Rattus norvegicus [33] = assay: Biodistribution of compound in rat liver after 5 min of administration.; assay type: ADME, organism-based; conditions: in vivo
Method in brief: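 Female Sprague-Dawley rats (150–200 g) received the complex in normal saline (~12.5 μCi/mL) through a lateral tail vein at ~25 μCi/kg. Rats were killed by cervical dislocation 5 min after injection. Tissues were washed with saline, blotted, weighed and γ-counted to give percent injected dose/g tissue.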

Rattus norvegicus [34] = assay: Biodistribution of compound in rat liver at 45 min after intravenous administration; assay type: ADME, organism-based; conditions: in vivo, 0.75 h; method in brief: as §1
Rattus norvegicus [35] = assay: Biodistribution of compound in rat blood at 45 min after intravenous administration; assay type: ADME, organism-based; conditions: in vivo, 0.75 h; method in brief: as §2
Rattus norvegicus [36] = assay: Biodistribution of compound in rat bone at 360 min after intravenous administration; assay type: ADME, organism-based, Bone element; conditions: in vivo, 6 h; method in brief: as §2

Dose/g (Rattus norvegicus [1]): 0.18 % dose/organ
Dose/g (Rattus norvegicus [2]): 0.81 % dose/organ
Dose/g (Rattus norvegicus [3]): 0.7 % dose/organ
Dose/g (Rattus norvegicus [4]): 1.5 % dose/organ
Dose/g (Rattus norvegicus [5]): 1.4 % dose/organ
Dose/g (Rattus norvegicus [6]): 1.17 % dose/organ
Dose/g (Rattus norvegicus [7]): 56 % dose/organ
Dose/g (Rattus norvegicus [8]): 44 % dose/organ
Dose/g (Rattus norvegicus [9]): 31 % dose/organ
Dose/g (Rattus norvegicus [10]): 30 % dose/organ
Dose/g (Rattus norvegicus [11]): 44 % dose/organ
Dose/g (Rattus norvegicus [12]): 42 % dose/organ
Dose/g (Rattus norvegicus [13]): 1.7 % dose/organ
Dose/g (Rattus norvegicus [14]): 2.2 % dose/organ
Dose/g (Rattus norvegicus [15]): 2.6 % dose/organ
Dose/g (Rattus norvegicus [16]): 3.8 % dose/organ
Dose/g (Rattus norvegicus [17]): 3.5 % dose/organ
Dose/g (Rattus norvegicus [18]): 0.1 % dose/organ
Dose/g (Rattus norvegicus [19]): 0.2 % dose/organ
Dose/g (Rattus norvegicus [20]): 0.11 % dose/organ
Dose/g (Rattus norvegicus [21]): 0.24 % dose/organ
Dose/g (Rattus norvegicus [22]): 0.28 % dose/organ
Dose/g (Rattus norvegicus [23]): 0.43 % dose/organ
Dose/g (Rattus norvegicus [24]): 0.02%
Dose/g (Rattus norvegicus [25]): 0.01 % dose/organ
Dose/g (Rattus norvegicus [26]): 0.02 % dose
Dose/g (Rattus norvegicus [27]): 0.022 % dose
Dose/g (Rattus norvegicus [28]): 0.023 % dose
Dose/g (Rattus norvegicus [29]): 0.03 % dose
Dose/g (Rattus norvegicus [30]): 0.021 % dose
Dose/g (Rattus norvegicus [31]): 30 % dose
Dose/g (Rattus norvegicus [32]): 0.3 % dose
Dose/g (Rattus norvegicus [33]): 0.67%
Dose/g (Rattus norvegicus [34]): 4 % dose
Dose/ml (Rattus norvegicus [35]): 0.51 % dose
Dose/g (Rattus norvegicus [36]): 1.4 % dose
Substance: Bis(1,2,3,5-tetramethylbenzene)technetium
